Results on 40 molecules are retold here after ChEMBL document CHEMBL3352280, “Modulation of cAMP-specific PDE without emetogenic activity: new sulfide-like PDE7 inhibitors” (J Med Chem, 2014).

The target of assay [1] is T1, High affinity 3',5'-cyclic-AMP phosphodiesterase 7A (Homo sapiens, UniProt Q13946). Description: Inhibition of human recombinant PDE7A1 assessed as inhibition of hydrolysis of [3H]cAMP at 10 uM after 20 mins by scintillation proximity assay. In short, it runs like this: (§1)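 Scintillation proximity assay with human recombinant enzyme: PDE7A1 0.02 U, PDE3A 0.02 U, PDE7B 0.5 U, PDE8A 0.5 U. Enzyme incubated with 5 nCi [3H]cAMP and inhibitor in kit buffer for 20 min at 30 °C. SPA beads added and shaken 1 h at room temperature, settled 30 min, radioactivity counted.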
T1 sequence (Q13946 whole entry): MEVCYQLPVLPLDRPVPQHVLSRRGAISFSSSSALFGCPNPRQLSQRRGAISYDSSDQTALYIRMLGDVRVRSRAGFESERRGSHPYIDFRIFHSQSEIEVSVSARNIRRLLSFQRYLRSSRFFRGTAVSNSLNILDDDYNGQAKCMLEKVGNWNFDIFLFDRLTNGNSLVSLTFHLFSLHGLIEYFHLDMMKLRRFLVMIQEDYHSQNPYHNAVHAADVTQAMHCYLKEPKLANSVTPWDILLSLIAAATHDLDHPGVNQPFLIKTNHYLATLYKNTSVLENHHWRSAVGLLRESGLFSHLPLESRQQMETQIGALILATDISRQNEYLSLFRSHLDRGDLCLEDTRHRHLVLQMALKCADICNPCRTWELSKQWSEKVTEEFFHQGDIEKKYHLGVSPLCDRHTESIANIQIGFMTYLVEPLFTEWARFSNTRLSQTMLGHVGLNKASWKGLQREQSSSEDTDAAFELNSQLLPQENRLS

In assay [2] the target is T1, High affinity 3',5'-cyclic-AMP phosphodiesterase 7A. Description: Inhibition of human recombinant PDE7A1 assessed as inhibition of hydrolysis of [3H]cAMP after 20 mins by scintillation proximity assay. A digest of the protocol: as §1
(SPA uses beads or plates that emit light when radiolabelled molecules are held near them.)

The term inhibition denotes how much of the control response was suppressed. In general, IC50 refers to the concentration that inhibits the measured activity by half. With `Nc1ccc(Sc2ccc([N+](=O)[O-])cc2C(F)(F)F)cc1`, the inhibition in assay [1] amounted to 63%. In addition, the IC50 in assay [2] turned out to be 9.27 µM.
Turning to `Nc1ccc(Sc2ccc(F)cc2[N+](=O)[O-])cc1`, the inhibition in assay [1] amounted to 64%. For the same molecule, in assay [2], the IC50 was 6.18 µM.
In the case of `CC(=O)Nc1ccc(Oc2ccc(Cl)cc2[N+](=O)[O-])cc1`, the inhibition in assay [1] was found to be 17%.
Turning to `CC(=O)Nc1ccc(Sc2ccc(Cl)cc2[N+](=O)[O-])cc1`, the inhibition in assay [1] is 7%.
Take `Nc1cccc(Sc2ccc(Cl)cc2[N+](=O)[O-])c1`: in assay [1], the inhibition was 68%. Also, the IC50 in assay [2] was determined as 5.69 µM.
With `Nc1ccccc1Sc1ccc([N+](=O)[O-])cc1C(F)(F)F`, in assay [1], the inhibition was 42%.
Same read-out and setting: the figure for `c1ccc(Sc2ccncc2)cc1` is 44%; for `CC(=O)Nc1ccc(Sc2ccc([N+](=O)[O-])cc2Cl)cc1` it is 26%.
With `Nc1ccccc1Sc1sccc1[N+](=O)[O-]`, the IC50 in assay [2] stood at 4.27 µM.
Still for that read-out and setting: the figure for `Nc1ccc(Cl)cc1Sc1ccccc1[N+](=O)[O-]` is 7.3 µM.
Take `CC(=O)c1ccc(Sc2ccncc2)c([N+](=O)[O-])c1`: in assay [1], the inhibition turned out to be 56%. Also, the IC50 in assay [2] was determined as 3.8 µM.
`Cc1cnc(Sc2ccncc2)c([N+](=O)[O-])c1`: in assay [1], the inhibition came out at 27%.
For `O=c1c2ccccc2[nH]c(=S)n1-c1ccccc1`, the inhibition in assay [1] came to 76%. The IC50 in assay [2] was 4.68 µM.
With `CC(=O)NNc1ccccc1Sc1ccccc1Br`, the inhibition in assay [1] is 27%.
`O=[N+]([O-])c1ccc(Cl)cc1Sc1ccccn1`: the inhibition in assay [1] came out at 56%. Further, the half-inhibitory concentration (IC50) in assay [2] is 7.98 µM.
The like results for `Nc1ccccc1Sc1cc(Cl)c(Cl)cc1[N+](=O)[O-]` were, in that order, 74% and 6.48 µM.
Regarding `Nc1ccc(Sc2cc(Cl)ccc2[N+](=O)[O-])cc1`, the inhibition in assay [1] came out at 71%. For the same molecule, the IC50 in assay [2] is 2.2 µM.
As for `Cc1cnc(Sc2cccc(N)c2)c([N+](=O)[O-])c1`, the inhibition in assay [1] was 3%.
The same measure, in the same setting: the figure for `O=[N+]([O-])c1ccc(Sc2ccc(Br)cc2)c(Cl)c1` is 23%.
As for `Nc1ccc(Sc2ccc([N+](=O)[O-])cc2Cl)cc1`, the inhibition in assay [1] turned out to be 83%. Besides, the IC50 in assay [2] came to 3.97 µM.
As to `Cc1cnc(Sc2ccc(-c3ccccc3)cc2)c([N+](=O)[O-])c1`, the inhibition in assay [1] came out at 2%.
With `O=[N+]([O-])c1ccc(Sc2ccc([N+](=O)[O-])cc2Cl)cc1`, in assay [1], the inhibition came out at 1%.
On to `CC(=O)Nc1ccccc1Sc1sccc1[N+](=O)[O-]`, for which the inhibition in assay [1] came out at 31%.
With `O=[N+]([O-])c1cc(Cl)ccc1Sc1ccc(Br)cc1`, the inhibition in assay [1] stood at 11%.
Turning to `CC(C)c1ccccc1Sc1ccc([N+](=O)[O-])cc1Cl`, the inhibition in assay [1] is 17%.
For the molecule `Nc1ccc(Sc2ccc(Cl)cc2N)cc1`, the inhibition in assay [1] came out at 13%.
On the same count and under the same terms, the figure for `O=[N+]([O-])c1ccc(SCc2ccccc2Br)c(Cl)c1` is 33%; for `O=[N+]([O-])c1ccc(Sc2ccc(Cl)cc2[N+](=O)[O-])cc1` it is 6%; for `CC(C)c1ccc(Sc2ccc(Cl)cc2[N+](=O)[O-])cc1` it is 10%.
Same read-out and setting: the figure for `COc1ccc(Sc2ccncc2)cc1` is 18%; for `c1cnc(Sc2ccncc2)nc1` it is 12%.
Consider `O=[N+]([O-])c1ccsc1Sc1sccc1[N+](=O)[O-]`, for which the inhibition in assay [1] turned out to be 31%.
`Nc1ccccc1Sc1ccc(F)cc1[N+](=O)[O-]`: the inhibition in assay [1] stood at 38%.
For `CC(C)c1ccc(Sc2ccc([N+](=O)[O-])cc2Cl)cc1`, the inhibition in assay [1] was 15%.
As for `O=[N+]([O-])c1cc(Cl)ccc1SCc1ccccc1Br`, the inhibition in assay [1] stood at 31%.
For `COc1ccc(Sc2cccnc2)cc1`, in assay [1], the inhibition stood at 17%.
The same measure, in the same setting: the figure for `Nc1cccc(Sc2ccncc2)c1` is 36%.
Still for that read-out and setting: the figure for `c1ccc(-c2ccc(Sc3ccccn3)cc2)cc1` is 32%.
`CC(=O)Nc1ccc(Oc2ccc([N+](=O)[O-])cc2Cl)cc1`: the inhibition in assay [1] was 4%.
For `O=[N+]([O-])c1ccc(Cl)cc1Sc1ccc(Br)cc1`, the inhibition in assay [1] was determined as 36%.
